As usually defined, the Kd is a measure of binding affinity in units of concentration. The low end stands for a tighter complex, the high end for a looser complex. By EC50 is commonly meant the concentration at which the effect is half-maximal. A higher EC50 goes with a less potent agent. The term IC50 denotes the concentration at which inhibition is half-maximal.

Each structure is given as a SMILES string.

The target of assay [1] is T1, TR4 (Homo sapiens, UniProt P49116).
T1 sequence (P49116 1-596): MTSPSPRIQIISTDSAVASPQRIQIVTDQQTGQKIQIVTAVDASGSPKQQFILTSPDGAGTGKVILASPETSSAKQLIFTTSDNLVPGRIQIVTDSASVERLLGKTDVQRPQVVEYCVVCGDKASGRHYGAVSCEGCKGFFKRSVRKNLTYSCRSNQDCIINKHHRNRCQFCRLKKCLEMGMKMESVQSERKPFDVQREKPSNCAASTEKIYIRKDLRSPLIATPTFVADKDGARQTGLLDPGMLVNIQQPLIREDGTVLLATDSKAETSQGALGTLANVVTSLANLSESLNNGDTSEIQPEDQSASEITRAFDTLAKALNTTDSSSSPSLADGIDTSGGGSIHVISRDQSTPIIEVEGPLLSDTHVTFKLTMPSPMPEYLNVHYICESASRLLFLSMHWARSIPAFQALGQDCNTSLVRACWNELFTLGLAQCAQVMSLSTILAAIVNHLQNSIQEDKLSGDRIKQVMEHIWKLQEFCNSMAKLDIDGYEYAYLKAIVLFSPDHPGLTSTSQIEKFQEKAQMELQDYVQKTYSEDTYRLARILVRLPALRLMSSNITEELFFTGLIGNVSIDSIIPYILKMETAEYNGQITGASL
The experiment in a line: Dual-luciferase reporter assay of TR4 transactivation. Type of assay: cell-based. Conditions: for Luciferase activity (TR4 transactivation), validation of the reporter system: 293T cells cotransfected with pGLO-TR4RE-Dluc and TR4 (Figure 2B); for Effect on TR4 transactivation: 10 μM, 24 h, 293T cells, DMSO negative control (Figure 3A); for Effect on TR4 transactivation in the presence of ATRA: drug 10 μM, ATRA 20 μM (Figure 3E). In short, it runs like this: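 TR4RE-TK-firefly luciferase cassette from pGL3-(DR)3-TK subcloned into pmirGLO, giving a dual-luciferase reporter. Cells were cotransfected with reporter and TR4 expression plasmid for 24 h, then exposed to test compound for another 24 h: 10 μM for screening or a dose range for curves, with DMSO as negative control. Some arms included ATRA 20 μM. Luciferase was read with a dual-luciferase kit. Means of three independent experiments.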
A general note: Reporter assays use an easily measured gene product as a stand-in for the process of interest.

For assay [2], the target named is T2, TR4-LBD (Homo sapiens, UniProt P49116).
T2 sequence (P49116 341-583 limits assumed): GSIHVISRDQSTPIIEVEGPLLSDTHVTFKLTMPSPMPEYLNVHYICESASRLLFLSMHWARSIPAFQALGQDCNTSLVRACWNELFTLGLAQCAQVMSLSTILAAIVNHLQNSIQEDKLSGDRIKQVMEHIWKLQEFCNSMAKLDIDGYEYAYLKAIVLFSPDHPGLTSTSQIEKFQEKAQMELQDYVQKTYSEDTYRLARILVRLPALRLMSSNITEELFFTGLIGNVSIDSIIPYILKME
The experiment in a line: SPRi assay: binding of TR4-LBD to the immobilized FDA-approved drug library.

Assay [3] deals with T2, TR4-LBD. The experiment in a line: Circular dichroism spectra of TR4-LBD with or without drug. The note with it: TR4-LBD 0.2 mg/mL, drug 20 μM, 5 mM phosphate buffer pH 7.4. An outline of the steps: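 TR4 ligand-binding domain was expressed in E. coli BL21(DE3) with an N-terminal His6-SUMO tag, purified on His-tag resin, cleaved with SUMO protease, and collected in the flow-through of a second His-tag step. It was desalted into 5 mM phosphate buffer and quantified by BCA. Spectra of protein with or without test compound were recorded in a 0.5 cm path-length cell.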
(Circular dichroism is widely used to follow secondary structure.)

Assay [4] concerns NQO2. Conditions: read-out: IC50, NQO2 inhibition; cited from earlier work.

In the case of `CC1=C(/C=C/C(C)=C/C=C/C(C)=C/C(=O)O)C(C)(C)CCC1` [ATRA, all-trans-retinoic acid], the “Luciferase activity (TR4 transactivation), validation of the reporter system” value in assay [1] is “elevated”. The same compound registered a Kd in assay [2] of 100 µM.

With `O=c1c(-c2ccc(O)cc2)coc2cc(O)cc(O)c12` [Genistein], the “CD characteristic peak for α-helix at 208 nm” value in assay [3] is given as “significantly increased”. In assay [1], the EC50 came out at 2.42 µM, the “Effect on TR4 transactivation” value is “most potent activator” and the “Effect on TR4 transactivation in the presence of ATRA” value is recorded as “equivalent to that of genistein single treatment”. In assay [1] (genistein EC50 2.42 μM vs ATRA 23.8 μM), the “Efficiency relative to ATRA (EC50 ratio)” value is “approximately 10 times”.

`Cc1cn(-c2cc(NC(=O)c3ccc(C)c(Nc4nccc(-c5cccnc5)n4)c3)cc(C(F)(F)F)c2)cn1` [Nilotinib (AMN-107)]: the “CD characteristic peak for the β-sheet at 216 nm” value in assay [3] was “significantly reduced”. Also, the IC50 in assay [4] is 1.8 µM. Further, in assay [1], the EC50 is 1.05 µM, the “Effect on TR4 transactivation” value was “most potent inhibitor” and the “Effect on TR4 transactivation in the presence of ATRA” value is reported as “almost blocked the activation of TR4 by ATRA”.

Consider `C=C(c1ccc(C(=O)O)cc1)c1cc2c(cc1C)C(C)(C)CCC2(C)C` [bexarotene], for which, in assay [1], the EC50 worked out at 37.5 µM and the “Luciferase activity (TR4 transactivation), validation of the reporter system” value is given as “suppressed”. In addition, in assay [2], the Kd worked out at 0.0848 µM.

Values taken from paper PMC7711931 (ACS Omega, 2020).
